Assay results reported in publication PMC3254186 (Frontiers in Pharmacology, 2011).

Columns and labels:
Format in all cases: cell-based
Kir3.1/3.2 (GIRK) = target: T1, Kir3.1/3.2 (GIRK) (Homo sapiens, UniProt P48051+P48549); assay: Tl+ flux assay, mGluR8-activated GIRK in HEK-293 cells; conditions: from Tl+ flux IC50 values
T1 sequence (P48549 1-501): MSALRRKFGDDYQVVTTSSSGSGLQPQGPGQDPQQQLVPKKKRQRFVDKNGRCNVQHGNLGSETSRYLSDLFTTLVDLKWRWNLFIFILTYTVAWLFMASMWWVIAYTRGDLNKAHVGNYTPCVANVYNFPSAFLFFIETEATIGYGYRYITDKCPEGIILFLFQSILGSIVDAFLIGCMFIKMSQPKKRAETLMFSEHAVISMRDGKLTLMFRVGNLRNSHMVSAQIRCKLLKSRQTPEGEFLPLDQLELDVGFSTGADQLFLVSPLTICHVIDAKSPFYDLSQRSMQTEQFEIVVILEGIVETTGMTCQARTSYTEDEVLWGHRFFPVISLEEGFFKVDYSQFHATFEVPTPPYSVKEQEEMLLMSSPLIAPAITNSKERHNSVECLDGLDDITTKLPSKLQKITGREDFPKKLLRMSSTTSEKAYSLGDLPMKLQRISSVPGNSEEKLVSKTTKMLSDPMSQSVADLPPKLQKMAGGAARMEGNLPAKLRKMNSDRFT
T1 sequence (P48051 1-423): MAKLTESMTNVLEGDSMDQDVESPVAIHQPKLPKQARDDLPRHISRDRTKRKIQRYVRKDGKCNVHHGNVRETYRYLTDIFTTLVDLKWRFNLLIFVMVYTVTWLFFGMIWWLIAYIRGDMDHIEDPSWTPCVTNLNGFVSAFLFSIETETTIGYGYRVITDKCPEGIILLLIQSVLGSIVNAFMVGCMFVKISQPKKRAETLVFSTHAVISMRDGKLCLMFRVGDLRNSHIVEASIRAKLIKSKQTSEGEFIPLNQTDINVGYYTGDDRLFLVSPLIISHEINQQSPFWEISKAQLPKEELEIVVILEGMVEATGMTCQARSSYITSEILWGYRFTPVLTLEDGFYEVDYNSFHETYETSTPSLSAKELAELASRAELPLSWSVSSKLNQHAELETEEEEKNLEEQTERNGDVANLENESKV
In short: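 mGluR8/GIRK/HEK monoclonal cells stably expressing Kir3.1/3.2, M4 receptor and rat mGlu8a, loaded with FluoZin-2. Test compound pre-incubated 20 min (1:3 serial dilutions from 10 mM DMSO stock). Tl+ buffer (12 mM Tl2SO4, pH 7.3) added with glutamate at EC80, set daily from an 11-point curve. Imaged at 1 Hz (ex 470, em 540 nm), 20–23°C. Slope taken 5–15 s post-addition, vehicle-corrected. CRC n = 3. Selectivity taken from the Tl+ flux IC50 values for GIRK and Kir1.1-S44D.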

Kir1.1 = assay: Whole-cell patch clamp, Kir1.1; conditions: 20 μM, n = 5
Kir3.1/3.4 = target: T2, Kir3.1/3.4 (Homo sapiens, UniProt P48544+P48549); assay: Two-electrode voltage clamp in Xenopus oocytes, Kir3.1/3.4; conditions: TEVC oocytes, 25 μM, mean ± SEM, n = 6
T2 sequence (P48549 1-501): T1 sequence (P48549 1-501)
T2 sequence (P48544 1-419): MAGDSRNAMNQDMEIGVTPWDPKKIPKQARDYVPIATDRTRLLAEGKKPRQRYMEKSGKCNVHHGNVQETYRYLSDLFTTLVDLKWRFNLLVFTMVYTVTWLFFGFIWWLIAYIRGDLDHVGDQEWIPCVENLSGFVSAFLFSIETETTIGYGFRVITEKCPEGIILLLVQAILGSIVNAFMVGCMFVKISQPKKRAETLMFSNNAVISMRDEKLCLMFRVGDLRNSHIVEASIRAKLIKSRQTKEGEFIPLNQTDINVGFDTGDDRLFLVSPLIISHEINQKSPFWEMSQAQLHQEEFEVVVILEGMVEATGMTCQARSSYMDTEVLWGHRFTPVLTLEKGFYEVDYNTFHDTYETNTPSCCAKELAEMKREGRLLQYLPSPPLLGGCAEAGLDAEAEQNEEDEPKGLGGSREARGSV
In short: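 Xenopus oocytes were injected with Kir3.1/3.2 or Kir3.1/3.4 cRNA and voltage-clamped with two electrodes at 20–23°C, with current at −80 mV followed over time. The bath was switched from K+-free to 90 mM K+ to activate the channel. Test compound in 90K was applied continuously at graded concentrations, then 2 mM Ba2+ was added. A final 0K switch measured leak. Time constant derived (n = 6 at 25 μM). Percent inhibition n = 4–6.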

Kir7.1 = target: T3, Kir7.1 (Homo sapiens, UniProt O60928); assay: Two-electrode voltage clamp in Xenopus oocytes, Kir7.1
T3 sequence (O60928 1-360): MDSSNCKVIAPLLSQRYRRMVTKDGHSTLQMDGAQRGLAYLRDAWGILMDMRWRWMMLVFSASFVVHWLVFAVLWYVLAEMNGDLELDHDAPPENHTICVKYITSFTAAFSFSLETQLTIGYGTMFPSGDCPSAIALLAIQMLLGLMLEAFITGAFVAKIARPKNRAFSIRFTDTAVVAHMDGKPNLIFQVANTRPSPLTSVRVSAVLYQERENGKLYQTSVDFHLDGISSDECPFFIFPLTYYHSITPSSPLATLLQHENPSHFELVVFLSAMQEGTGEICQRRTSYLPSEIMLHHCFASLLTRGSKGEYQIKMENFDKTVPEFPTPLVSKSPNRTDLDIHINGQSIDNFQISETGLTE
In short: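 Stage V–VI Xenopus oocytes were defolliculated with 1 mg/mL collagenase and injected with 0.5–10 ng cRNA. They were kept at 16°C in modified L-15 for 24–72 h. Two-electrode voltage clamp at 20–23°C: held at −75 mV and stepped to −120 mV for 200 ms every 5 s, with current at −120 mV tracked over time. Test compound (50 μM) was perfused, then 2 mM Ba2+. Time constant of inhibition derived.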

selectivity for GIRK over Kir1.1 (Kir3.1/3.2 (GIRK)): 10 fold | time constant (τ) for inhibition of Kir3.1/3.4 currents (Kir3.1/3.4): 27 ± 5 s | time constant of Kir7.1 inhibition (Kir7.1; TEVC oocytes, 50 μM, n = 8): 38 ± 6 s | inhibition at 50 µM (Kir7.1; read-out: inhibition of Kir7.1): 66 ± 6%
Compound: Cc1ccc(OCC(O)Cn2c(=N)n(Cc3ccccc3)c3ccccc32)cc1 (centres unmarked) [Compound 1, 1-(3-benzyl-2-imino-2,3-dihydro-1H-benzo[d]imidazol-1-yl)-3-(p-tolyloxy)propan-2-ol]
inhibition of Kir1.1 (Kir1.1): 49.5 ± 0.03%
